GRK2 inh – blocks RNA aptamer binding to human GRK2 | P25098 | 330,000 tested, 0.59% active | inhibition of aptamer binding, % at 10 µM | AID 488847 | bead flow cytometry, FAM-aptamer displacement from GRK2;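 active means inhibition of aptamer binding above 40%, roughly 3 SD of noise, on plates passing a quality check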;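 further: median bead fluorescence of bound FAM aptamer so fluorescent compounds give negative values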
Target sequence (P25098 whole entry, looked up): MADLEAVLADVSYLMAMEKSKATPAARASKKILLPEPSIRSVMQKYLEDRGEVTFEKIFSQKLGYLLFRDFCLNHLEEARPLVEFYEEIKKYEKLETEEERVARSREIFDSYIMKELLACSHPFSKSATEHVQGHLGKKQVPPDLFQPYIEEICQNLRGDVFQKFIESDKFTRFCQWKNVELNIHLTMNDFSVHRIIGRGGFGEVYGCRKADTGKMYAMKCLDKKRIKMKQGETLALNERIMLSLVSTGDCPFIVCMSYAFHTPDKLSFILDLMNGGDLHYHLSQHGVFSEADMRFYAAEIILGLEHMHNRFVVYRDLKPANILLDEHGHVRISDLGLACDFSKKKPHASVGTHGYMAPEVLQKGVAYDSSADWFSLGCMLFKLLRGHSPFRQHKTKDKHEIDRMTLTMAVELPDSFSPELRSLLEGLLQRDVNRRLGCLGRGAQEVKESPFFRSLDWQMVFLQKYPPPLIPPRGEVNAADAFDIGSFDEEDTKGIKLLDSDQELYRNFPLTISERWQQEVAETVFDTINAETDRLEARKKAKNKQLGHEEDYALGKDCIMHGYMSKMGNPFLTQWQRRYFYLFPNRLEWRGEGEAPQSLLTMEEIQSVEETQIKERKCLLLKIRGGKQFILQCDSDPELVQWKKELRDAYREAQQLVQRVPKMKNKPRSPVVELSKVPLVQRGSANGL
ABHD5 PLIN5 PPI – inhibitors of human ABHD5-perilipin-5 interaction | AID 602281 | Split G. princeps luciferase complementation, luminescence, 4 h | inhibition, % at 4 µM | 360,000 tested, 0.78% active | Q00G26+Q8WTS1;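 active means inhibition above the mean inhibition across every tested compound plus 3 SD, cut at about 22% in these data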
NadD inh – inhibitors of Staphylococcus aureus NadD; AID 602399; inhibition, % at 20 µM; 360,000 tested, 0.78% active; purified NadD enzyme, colorimetric absorbance read-out; in the data active means inhibition above about 26%
SENP1 inh – blocks the human SENP1 SUMO protease catalytic domain | Q9P0U3 | recombinant SENP1 catalytic domain, CyPet-SUMO1-YPet FRET cleavage | inhibition, % at 10 µM | 360,000 tested, 0.21% active | AID 624204;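 active means inhibition at least 30% at 10 µM, raw YFP signal under a set limit, fluorescence ratio 0.5 to 1.5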
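system = hSENP1 catalytic domain, recombinant | reagent = SFCypet-SUMO1-SFYpet substrate at 25 nM | doses = one dose per compound, 10 µM, 0.5% DMSO | incubation = enzyme reaction for 50 min at room temperature, dark | measured by = FRET, CFP and YFP emission | controls = no-enzyme low, enzyme-DMSO high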
Beta2AR agonist – activates human beta-2 adrenergic receptor causing internalization; 340,000 tested, 0.43% active; response, % (no concentration beside the values); Am2.2-beta2AR cells, FAP receptor internalization, flow cytometry;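 active means response above a set limit, near 3 SD of response in nonfluorescent compounds, cut at about 42% in these data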
GRK2 CP1 – confirmation of human GRK2 inhibitors displacing RNA aptamer; shares compounds with GRK2 inh; bead-bound GRK2, FAM-aptamer displacement, flow cytometry; AID 504451; aptamer displacement, % at 10 µM; 2,000 tested, 4% active;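 active means aptamer displacement above 40%, near three times the noise of non-fluorescent compounds, on plates passing quality checks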;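 further: negative values mostly reflect intrinsic compound fluorescence rather than true enhancement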
Aptamer quench – counter-screen for GRK2 aptamer inhibitors: fluorescent aptamer quenchers. Fluorescent RNA aptamer beads, quenching, flow cytometry; active compounds read high. AID 504521. 110 tested, under 10 active. fluorescence change (kMESF span), kMESF (test concentration not listed). shares compounds with GRK2 inh;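 active means compounds whose bead fluorescence drops by more than 37 kMESF across the dose range, marking them as dye quenchers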
FAM quench CP1 – aptamer fluorescence quenching in GRK2 counter-screen | shares compounds with GRK2 inh | fluorescence response (% of DMSO), % at 10 µM | 2,000 tested, under 10 active | Carboxyfluorescein RNA aptamer on beads, flow cytometry quenching; active compounds read low;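 active means compounds that quench the bead-bound fluorescent RNA probe, cutting fluorescence to under half of the solvent control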;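 further: counterscreen run without GRK2 so only probe quenching by compound is measured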
GRK2 confirm 2 – human GRK2 inhibition confirmation, cherry pick 2; shares compounds with GRK2 inh; bead-bound GRK2, FAM-aptamer displacement, flow cytometry; inhibition of aptamer binding, % at 10 µM; 360 tested, under 10 active;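 active means inhibition of aptamer binding above 40%, about triple the noise seen with nonglowing compounds, on plates passing quality control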;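 further: negative values mostly come from compounds that fluoresce themselves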
FAM quench SP – aptamer fluorescence quenching in GRK2 counter-screen | shares compounds with GRK2 inh | carboxyfluorescein RNA aptamer beads, flow cytometry quenching; active compounds read low | fluorescence response vs DMSO, % at 10 µM | 360 tested, under 10 active;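 active means response vs DMSO under 50%, meaning signal dropped by over half, treated as fluorescence quencher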;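 further: labelled aptamer on streptavidin beads without GRK2 as a quench counter-screen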
ABHD5-PLIN5 conf – confirmation of human ABHD5-PLIN5 interaction inhibitors; shares compounds with ABHD5 PLIN5 PPI; biochemical ABHD5-PLIN5 interaction, luminescence; inhibition, % at 4 µM; 2,200 tested, 67% active; in the data active means inhibition above about 23%
HNF4 split-luc – active in HNF4 split-luciferase counter-screen for ABHD5-PLIN5 inhibitors | shares compounds with ABHD5 PLIN5 PPI | HNF4 dimerization, luminescence, biochemical | inhibition, % at 4 µM | 2,200 tested, 77% active | AID 651674;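 active means mean inhibition across replicate wells exceeding the computed hit threshold, cut at about 13% in these data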;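 further: light from luciferase halves that rejoin when HNF4 fusion proteins dimerize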
A number is an active result. This is a sample that favours compounds with a hit; in the whole collection about 2.5% have one here.

`COc1ccc(-n2c(O)c(/C(C)=N/Nc3ccccc3)c(=O)[nH]c2=O)cc1` gave GRK2 inh inactive, ABHD5 PLIN5 PPI inactive, NadD inh inactive, SENP1 inh inactive and Beta2AR agonist inactive.
C[C@]12CCC3C(CCC4=C/C(=N/OCC(=O)NC(CCC(N)=O)C(=O)O)CC[C@@]43C)C1CCC2O (some centres undefined) was read as GRK2 inh inactive, ABHD5 PLIN5 PPI inactive, NadD inh inactive, SENP1 inh inactive, Beta2AR agonist inactive, GRK2 CP1 inactive and FAM quench CP1 inactive.
For NCCc1c[nH]c2ccccc12 the results were GRK2 inh 62, ABHD5 PLIN5 PPI inactive, NadD inh inactive, SENP1 inh inactive, Beta2AR agonist inactive, GRK2 CP1 inactive and FAM quench CP1 inactive.
`CCC(=Nc1ccc2c(c1)CCC2)c1c(O)n(C2CCCCC2)c(=O)[nH]c1=O` gave GRK2 inh 100, ABHD5 PLIN5 PPI inactive, NadD inh inactive, SENP1 inh inactive, Beta2AR agonist inactive, GRK2 CP1 inactive and FAM quench CP1 inactive.
`CCC(=Nc1ccccc1N)c1c(O)[nH]c(=O)[nH]c1=O` gave GRK2 inh inactive, ABHD5 PLIN5 PPI inactive, NadD inh inactive, SENP1 inh inactive and Beta2AR agonist inactive.
`COC(=O)c1ccc(NC(=O)NC(=O)Oc2ccccc2)cc1` gave GRK2 inh 81, ABHD5 PLIN5 PPI inactive, NadD inh inactive, SENP1 inh inactive, Beta2AR agonist inactive, GRK2 CP1 inactive and FAM quench CP1 inactive.
`CC12Cc3cn[nH]c3C=C1CCC1C2CCC2(C)C1CCC2(C)O` (centres undefined) gave ABHD5 PLIN5 PPI inactive, NadD inh inactive, SENP1 inh inactive and Beta2AR agonist inactive.
`CC(C)(C)C(=O)N1Cc2ccccc2-n2nncc2C1` gave ABHD5 PLIN5 PPI inactive, NadD inh inactive, SENP1 inh inactive and Beta2AR agonist inactive.
COC(=O)C1=C(c2ccc(F)cc2OCc2ccccc2)C[C@@H]2CC[C@H]1N2C(=O)NCCN1CCOCC1 was read as GRK2 inh inactive, ABHD5 PLIN5 PPI inactive, NadD inh inactive, SENP1 inh inactive and Beta2AR agonist inactive.
For CCCCn1c(O)c(C=NCc2ccc3c(c2)OCO3)c(=O)[nH]c1=O the results were GRK2 inh 94, ABHD5 PLIN5 PPI inactive, NadD inh inactive, SENP1 inh inactive, Beta2AR agonist inactive, GRK2 CP1 inactive and FAM quench CP1 inactive.
O=C1NC(=O)N(c2ccc3c(c2)OCO3)C(=O)/C1=C\c1ccc(-c2ccccc2C(=O)O)o1 was read as GRK2 inh 60, ABHD5 PLIN5 PPI 30, NadD inh inactive, SENP1 inh inactive, Beta2AR agonist inactive, GRK2 CP1 47, Aptamer quench inactive, FAM quench CP1 inactive, ABHD5-PLIN5 conf 78 and HNF4 split-luc 89.
Cc1cc(C)cc(N2C(=O)NC(=O)/C(=C\c3cccn3-c3ccc(Cl)cc3)C2=O)c1 was read as GRK2 inh inactive, ABHD5 PLIN5 PPI inactive, NadD inh inactive, SENP1 inh inactive and Beta2AR agonist inactive.
For Fc1ccccc1CNCCc1c[nH]c2ccccc12 the results were GRK2 inh inactive, ABHD5 PLIN5 PPI inactive, NadD inh inactive, SENP1 inh inactive and Beta2AR agonist inactive.
`CCN1CCN(Cc2cccnc2)CC1` gave GRK2 inh inactive, ABHD5 PLIN5 PPI inactive, NadD inh inactive, SENP1 inh inactive and Beta2AR agonist inactive.
Screening O=c1cccc2n1CC1CNCC2C1 (centres undefined) returned GRK2 inh inactive, ABHD5 PLIN5 PPI inactive, NadD inh inactive, SENP1 inh inactive and Beta2AR agonist inactive.
Screening CCOc1ccc2oc(C(=O)NN3C(C)CCCC3C)c(C)c2c1 (centres undefined) returned GRK2 inh inactive, ABHD5 PLIN5 PPI inactive, NadD inh inactive, SENP1 inh inactive and Beta2AR agonist inactive.
`N#CCCn1cc(C(=O)Nc2ccc([N+](=O)[O-])cc2)c(-c2ccc3c(c2)OCCO3)n1` gave GRK2 inh 66, ABHD5 PLIN5 PPI inactive, NadD inh inactive, SENP1 inh inactive, Beta2AR agonist inactive, GRK2 confirm 2 inactive and FAM quench SP inactive.
Screening C[N+](C)(C)CCOC(=O)CBr returned GRK2 inh inactive, ABHD5 PLIN5 PPI inactive, NadD inh inactive, SENP1 inh inactive, Beta2AR agonist inactive, GRK2 CP1 inactive and FAM quench CP1 inactive.
CCCCn1c(O)c(C(C)=NCc2ccc3c(c2)OCO3)c(=O)[nH]c1=O was read as GRK2 inh inactive, ABHD5 PLIN5 PPI inactive, NadD inh inactive, SENP1 inh inactive and Beta2AR agonist inactive.
For O=c1[nH]c(=O)n(Cc2ccco2)c(O)c1C=NCc1ccc2c(c1)OCO2 the results were GRK2 inh inactive, ABHD5 PLIN5 PPI inactive, NadD inh inactive, SENP1 inh inactive, Beta2AR agonist inactive, GRK2 CP1 inactive and FAM quench CP1 inactive.
Cc1cc(/C=C2\C(=O)NC(=O)N(c3ccc(Cl)cc3)C2=O)c(C)n1-c1cccc(C(=O)O)c1 was read as GRK2 inh inactive, ABHD5 PLIN5 PPI inactive, NadD inh inactive, SENP1 inh inactive and Beta2AR agonist inactive.
`CCN(CC)c1ccc(N=Cc2c(O)n(-c3ccccc3C)c(=O)[nH]c2=O)cc1` gave GRK2 inh inactive, ABHD5 PLIN5 PPI inactive, NadD inh inactive, SENP1 inh inactive, Beta2AR agonist inactive, GRK2 CP1 inactive and FAM quench CP1 inactive.
For NC(=O)C1CCN(/C=C2\C(=O)NC(=O)N(Cc3ccco3)C2=O)CC1 the results were GRK2 inh 47, ABHD5 PLIN5 PPI inactive, NadD inh inactive, SENP1 inh inactive, Beta2AR agonist inactive, GRK2 CP1 inactive and FAM quench CP1 inactive.

Screening results: PubChem, several laboratories
